Most compounds without a hit are left out; they make up all but 2.3% or so of the library.
SKKanGAS inh: S. pyogenes SKKanGAS growth inhibitors in kanamycin, primary screen, streptokinase expression inhibitor project, SKKanGAS strain, BacTiter-Glo luminescence; inhibition, % at 7.5 µM; 300,000 compounds, 1.3% hits; 6 h;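 active = mean replicate score, as percent of positive control median, at least 50; inconclusive = mean below 50 but one replicate at or above 50; inactive = mean and every replicate below 50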;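 note: strain carries kanamycin resistance gene driven by streptokinase promoter and grows in 40 µg/ml kanamycin; loss of luminescence reflects streptokinase promoter inhibition or plain growth inhibition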
ASAP1 inh: inhibitors of human ASAP1 ArfGAP activity, primary screen, biochemical, fluorescence polarization; Arf-GAP with SH3 domain, ANK repeat and PH domain-containing protein 1 (Homo sapiens), …; ASAP1-stimulated ARF1 GTP hydrolysis, GDP FP detection; inhibition, % at 16.5 µM; 360,000 compounds, 0.19% hits; AID 624377, 2012; in the data active = inhibition above about 25%
ARFGAP1 inh: inhibitors of rat ARFGAP1 GAP activity, primary screen, biochemical, fluorescence polarization, GDP tracer | ADP-ribosylation factor GTPase-activating protein 1 (Rattus norvegicus), Q62848 | Arfgap1-stimulated ARF1 GTP hydrolysis, GDP FP detection | inhibition, % at 16.5 µM | 360,000 compounds, 0.26% hits;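 active = inhibition above a per-plate limit, mean inhibition of low control wells plus 3 SD, cut at about 25% in these data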
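Repeats: one replicate per compound; assay system: rat Arfgap1 catalytic domain, aa 1-136; times: enzyme reaction 120 min at 25 °C after 20 min preincubation; detection: FP of antibody-bound GDP Alexa 633 tracer, ex 620/em 688 nm; benchmarks: high control wells lacking Arfgap1, low control full reaction with DMSO; reagent: human ARF1(Δ1-17)-GTP substrate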
Calb FLC: C. albicans growth inhibition with fluconazole, primary screen, CaCi-2 strain, Alamar Blue fluorescence. C. albicans CaCi-2 (fluconazole-resistant clinical isolate) + fluconazole, 48 h. growth inhibition, % (no concentration beside the values). 300,000 compounds, 0.57% hits;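 active = growth inhibition above about 58% in most replicates, limit read from the data, passing the limit was not always enough; inconclusive = exactly half the replicates above a set limit; inactive = most replicates below a set limit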;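 note: all wells also contain fluconazole at 8 µg/ml as a sub-toxic cotreatment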
sPLA2-III inh: human group III sPLA2 inhibitors, primary screen, biochemical, QFRET, BODIPY PC-A2 liposome substrate; QFRET BODIPY PC-A2 liposome hydrolysis, fluorescence; inhibition, % at 12.2 µM; 370,000 compounds, 0.56% hits; AID 743126, 2013;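 active = inhibition above mean plus 3 SD of compounds lying within the high and low control bounds, cut at about 19% in these data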
Target sequence (Q9NZ20 whole entry, looked up): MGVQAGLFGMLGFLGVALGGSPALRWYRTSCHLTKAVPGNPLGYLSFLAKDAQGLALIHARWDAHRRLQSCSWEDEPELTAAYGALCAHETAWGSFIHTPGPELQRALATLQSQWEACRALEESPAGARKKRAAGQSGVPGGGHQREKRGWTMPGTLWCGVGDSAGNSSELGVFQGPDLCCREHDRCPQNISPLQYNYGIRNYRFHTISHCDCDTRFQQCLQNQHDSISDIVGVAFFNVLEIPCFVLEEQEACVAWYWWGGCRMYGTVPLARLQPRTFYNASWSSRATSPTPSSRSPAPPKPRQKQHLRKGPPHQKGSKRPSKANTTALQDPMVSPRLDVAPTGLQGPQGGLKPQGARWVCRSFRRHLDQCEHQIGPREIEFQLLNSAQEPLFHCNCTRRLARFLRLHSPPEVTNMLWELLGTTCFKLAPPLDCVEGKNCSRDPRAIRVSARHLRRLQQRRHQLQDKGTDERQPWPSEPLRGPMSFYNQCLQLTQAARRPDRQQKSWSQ
Hits are given with their value; n = inactive; u = inconclusive; x = no result given.

SMILES	SKKanGAS inh	ASAP1 inh	ARFGAP1 inh	Calb FLC	sPLA2-III inh
CS(=O)(=O)c1nc(-c2cccs2)cc(C(F)(F)F)n1	n	x	x	97	x
COc1cc(/C=N/O)cc(Br)c1OC	n	n	n	n	n
COc1ccc2cc(C(=O)NCc3ccccc3)c(=Nc3ccc(C(=O)O)cc3)oc2c1	59	n	n	n	n
Cc1[nH]c2ccccc2c1C(=O)CCl	n	n	n	96	n
CNCc1ccccc1Sc1ccc(O)c(O)c1	n	n	n	106.6	n
CN(CCO)c1ccc2c(c1)Oc1ccccc1CN(Cc1cn(Cc3ccccc3C(F)(F)F)nn1)S2(=O)=O	x	x	x	x	n
Cc1cccc(NC(=O)CN2CCN(CC(=O)Nc3ccc(-c4ccccc4)cc3)CC2)c1C	n	n	n	n	n
C=C(C)CNC(=S)N/N=C1\CCCCc2ccccc21	n	n	n	93	n
COc1ccc(S(=O)(=O)Nc2ccccc2C(=O)Nc2nc(-c3ccc(F)cc3)cs2)cc1OC	n	n	n	n	n
O=C(Nc1nc(-c2ccccn2)cs1)c1ccc([N+](=O)[O-])o1	n	n	n	n	n
O=C(c1ccc(F)cc1)n1ccc2ccc(-c3ccc4ccn(Cc5ccccc5)c4c3)cc21	x	x	x	x	n
Cc1ccccc1CN(C)CC(=O)Nc1ccccc1-c1ccccc1	53	n	n	n	n
Cc1cc(Cl)ccc1OCCCC(=O)NNC(=O)c1ccccc1O	101.5	n	n	n	n
CCOc1ccc(-c2csc(/C(C#N)=C\c3ccc(O)c([N+](=O)[O-])c3)n2)cc1	101	n	n	n	n
Nc1ccc(N2CCN(c3ccc(F)cc3)CC2)cc1	n	n	n	103	n
CC1CC1C(=O)Nc1nc(-c2ccccn2)cs1 (stereo unspecified)	85	n	n	n	n
COc1ccc(C(CCOC(=O)Oc2ccccc2)c2cc(OC)c(OC)c(OC)c2)cc1 (stereo unspecified)	x	x	x	x	n
N/C(Cc1ccccc1)=N\OC(=O)c1cccc2ccccc12	n	n	n	104	n
CC1=NN(/C(=N\c2nnc(C)s2)Nc2ccc(C(C)(C)C)cc2)[C@H](c2ccc(C)cc2)S1	58	n	n	n	n
C/C(N)=C(/C#N)C(=O)CSc1nc2cc(Cl)ccc2c(=O)n1Cc1ccco1	61	n	n	n	n
O=[N+]([O-])c1nn(-c2ccc(Cl)cc2)n(O)c1=NCc1cccnc1	n	n	n	88.5	n
CNC[C@H](Cc1ccccc1)NC[C@@H](Cc1cccc2ccccc12)NCCc1ccc(C)cc1	94	n	n	111	n
C[C@H]1[C@H](c2ccccc2)Oc2cccc(NCCc3ccccc3)c2S(=O)(=O)N1Cc1cccc(F)c1	x	n	n	x	n
CCn1c(COc2ccc(C)cc2)nnc1SCC(=O)Nc1ccc(Oc2ccccc2)cc1	x	x	x	x	n
C=CCSc1nsc(NC(=O)Nc2ccc(F)cc2)n1	75	n	n	n	n
SMILES	SKKanGAS inh	ASAP1 inh	ARFGAP1 inh	Calb FLC	sPLA2-III inh
CC(C)(C)NC(=S)N/N=C/c1cc(Br)c(O)c(Br)c1	n	n	n	76.5	n
O=C1c2ccc3c4c(ccc(c24)C(=O)N1c1cccc(O)c1)CC3	n	n	n	n	n
O=C(NNC(=S)Nc1ccccc1)c1ccc(O)cc1	n	n	n	n	n
COc1ccc(-c2noc3c2-c2nc(-c4ccccc4)sc2CC3)cc1	n	n	n	n	n
CCCOc1ccc(C(=O)NNC(=S)NC(=O)c2cccs2)cc1	74	n	n	93	32
O=C(NCC1CC1)C1Cc2c(-c3ccc4c(c3)OCO4)ccnc2O1 (stereo unspecified)	x	n	n	x	n
COc1ccc(/C=C/c2ccc3cccc(O)c3n2)cc1Br	93	n	n	n	n
O=C1CCc2cc(S(=O)(=O)N3CCN(Cc4cccc5c4OCO5)CC3)ccc2N1	x	x	x	x	n

Source: PubChem BioAssay (several laboratories)
